One block for each compound: values may come before it. Active and inactive are the calls of the source. No cut-off for these calls is given here.
Tests used:
HCT-116 [1] = test: Cytotoxicity against human HCT116 cells after 72 hrs by MTT assay; assay type: functional, cell-based; conditions: HCT-116, 72 h
HCT-116 [2] = test: Cell cycle arrest in human HCT116 cells assessed as accumulation at G2/M phase after 24 hrs by propidium iodide staining-based flow cytometry; assay type: functional
Procedure, shortened: (§1)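 Subconfluent cultures exposed continuously to compound; floating and trypsinized adherent cells pooled, PBS-washed, fixed in ice-cold 70% ethanol 30 min, RNase (100 µg/mL) treated, stained with propidium iodide, DNA content measured by flow cytometry to give G1, S, G2/M, apoptotic (sub-G1) and polyploid fractions. Experiments repeated at least twice.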

HCT-116 [3] = test: Inhibition of mitosis in human HCT116 cells assessed as mitotic index at 20 uM after 24 hrs by fluorescence assay; assay type: functional
Procedure, shortened: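 Cells treated 24 h, collected as for cell cycle analysis, cytospun, fixed in cold methanol, stained with 3 µM DAPI; mitotic cells counted among 1000 cells under 40× objective. Mean ± SD from three independent experiments.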

[4] = Solubility of the compound at 20 uM
T98G = test: Cytotoxicity against human T98G cells after 72 hrs by SRB assay; assay type: functional, cell-based
Procedure, shortened: (§2)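 Cells plated at 2 × 10³ per well 24 h before continuous 72 h exposure to a concentration series; fixed with cold 50% TCA 1 h at 4 °C, stained with 0.4% sulforhodamine B in 1% acetic acid 30 min, bound dye extracted in 10 mM Tris base, OD 540 nm. Viability as % of DMSO control; IC50 = concentration reducing viability 50%; triplicates, ≥3 experiments.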

MCF7 = test: Cytotoxicity against human MCF7 cells after 72 hrs by SRB assay; assay type: functional, cell-based; conditions: MCF7, 72 h; procedure, shortened: as §2
DU-145 [5] = test: Cytotoxicity against human DU145 cells after 72 hrs by MTT assay; assay type: functional, cell-based; conditions: DU-145, 72 h
Procedure, shortened: (§3)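 Cells seeded at 2 × 10³ per well, 24 h later exposed continuously 72 h to varying concentrations; then 0.5 mg/mL MTT in phenol red-free DMEM 3 h at 37 °C, formazan dissolved in 2-propanol/HCl, OD 570 nm. Viability relative to DMSO vehicle; IC50 = concentration reducing viability by 50%; triplicate wells, at least three independent experiments, mean ± SD.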

HT-29 = test: Cytotoxicity against human HT-29 cells after 72 hrs by SRB assay; assay type: functional, cell-based; conditions: HT-29, 72 h; procedure, shortened: as §2
PC-3 = test: Cytotoxicity against human PC3 cells after 72 hrs by MTT assay; assay type: functional, cell-based; conditions: PC-3, 72 h; procedure, shortened: as §3
Caco-2 = test: Cytotoxicity against human Caco2 cells after 72 hrs by MTT assay; assay type: functional, cell-based; conditions: Caco-2, 72 h; procedure, shortened: as §3
LoVo = test: Cytotoxicity against human LoVo cells after 72 hrs by MTT assay; assay type: functional, cell-based; procedure, shortened: as §3
AGS [6] = test: Cytotoxicity against human AGS cells after 72 hrs by MTT assay; assay type: functional, cell-based; procedure, shortened: as §3
SK-BR-3 = test: Cytotoxicity against human SKBR3 cells after 72 hrs by SRB assay; assay type: functional, cell-based; conditions: SK-BR-3, 72 h; procedure, shortened: as §2
A549 [7] = test: Cytotoxicity against human A549 cells after 72 hrs by SRB assay; assay type: functional, cell-based; conditions: A549, 72 h; procedure, shortened: as §2
LNCaP = test: Cytotoxicity against human LNCAP cells after 72 hrs by SRB assay; assay type: functional, cell-based; procedure, shortened: as §2
HCT-116 [8] = test: Inhibition of mitosis in human HCT116 cells assessed as appearance of tripolar and multipolar spindle at 5 uM after 24 hrs by immunofluorescence assay; assay type: functional; set-up: scale not given: the % may be the effect or the level left
Procedure, shortened: (§4)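 Cells treated 24 h on chamber slides, fixed in ice-cold methanol, blocked with 1% goat serum, stained with mouse anti-β-tubulin (1:50) then FITC anti-mouse, DAPI counterstained; 100 mitotic cells per treatment scored at 100× oil for spindle type (normal bipolar, bipolar with lagging chromosomes, tri/multipolar, monopolar). Mean ± SD of two experiments.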

[9] = Inhibition of tubulin polymerization after 1 hr
Procedure, shortened: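 Cell-free assay: >97% pure tubulin in G-PEM buffer (80 mM PIPES, 2 mM MgCl2, 0.5 mM EGTA, 1 mM GTP, pH 6.9) plus 5% glycerol, with vehicle, compound (10, 20, 50 µM) or 3 µM paclitaxel, in pre-warmed plate at 37 °C; absorbance at 340 nm read every minute for 1 h. Repeated twice.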

HCT-116 [10] = test: Inhibition of mitosis in human HCT116 cells assessed as appearance of bipolar spindle with large mass of lagging chromosomes at spindle poles at 20 uM after 24 hrs by immunofluorescence assay; assay type: functional; set-up: scale not given: the % may be the effect or the level left; procedure, shortened: as §4
HCT-116 [11] = test: Cytotoxicity against p53-deficient human HCT116 cells after 72 hrs by MTT assay; assay type: functional, cell-based; conditions: HCT-116, 72 h; procedure, shortened: as §3
HCT-116 [12] = test: Inhibition of mitosis in human HCT116 cells assessed as appearance of normal bipolar spindle at 10 uM after 24 hrs by immunofluorescence assay; assay type: functional; set-up: scale not given: the % may be the effect or the level left; procedure, shortened: as §4
HCT-116 [13] = test: Inhibition of mitosis in human HCT116 cells assessed as appearance of tripolar and multipolar spindle at 20 uM after 24 hrs by immunofluorescence assay; assay type: functional; set-up: scale not given: the % may be the effect or the level left; procedure, shortened: as §4
HCT-116 [14] = test: Induction of senescence in human HCT116 cells assessed as beta galactosidase activity at 20 uM
HCT-116 [15] = test: Induction of apoptosis in human HCT116 cells harboring p53 protein assessed as effect on apoptotic index at 20 uM after 72 hrs by DNA laddering assay; assay type: functional
Procedure, shortened: (§5)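 Floating and trypsin-detached adherent cells pooled, cytospun, fixed and TUNEL-labelled; apoptotic index scored among 500 nuclei, three experiments. In parallel, DNA extracted (proteinase K/SDS overnight 56 °C, phenol/chloroform, RNase A) and run on 1.8% agarose/ethidium bromide gel in 0.5× TBE for laddering. Controls received 0.2% DMSO; 24, 48, 72 h treatments.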

HCT-116 [16] = test: Inhibition of mitosis in human HCT116 cells assessed as appearance of normal bipolar spindle at 5 uM after 24 hrs by immunofluorescence assay; assay type: functional; set-up: scale not given: the % may be the effect or the level left; procedure, shortened: as §4
HCT-116 [17] = test: Inhibition of mitosis in human HCT116 cells assessed as appearance of monopolar spindle at 10 uM after 24 hrs by immunofluorescence assay; assay type: functional; set-up: scale not given: the % may be the effect or the level left; procedure, shortened: as §4
HCT-116 [18] = test: Inhibition of mitosis in human HCT116 cells assessed as appearance of monopolar spindle at 5 uM after 24 hrs by immunofluorescence assay; assay type: functional; set-up: scale not given: the % may be the effect or the level left; procedure, shortened: as §4
HCT-116 [19] = test: Inhibition of mitosis in human HCT116 cells assessed as appearance of bipolar spindle with large mass of lagging chromosomes at spindle poles at 10 uM after 24 hrs by immunofluorescence assay; assay type: functional; set-up: scale not given: the % may be the effect or the level left; procedure, shortened: as §4
A549 [20] = test: Cell cycle arrest in human A549 cells assessed as accumulation at G2/M phase at 20 uM after 24 hrs by propidium iodide staining-based flow cytometry; assay type: functional; procedure, shortened: as §1
DU-145 [21] = test: Cell cycle arrest in human DU145 cells assessed as accumulation at G2/M phase at 20 uM after 24 hrs by propidium iodide staining-based flow cytometry; assay type: functional; procedure, shortened: as §1
HCT-116 [22] = test: Cytotoxicity against human HCT116 cells harboring p53 protein after 72 hrs by MTT assay; assay type: functional, cell-based; conditions: HCT-116, 72 h; procedure, shortened: as §3
HCT-116 [23] = test: Induction of apoptosis in p53-deficient human HCT116 cells assessed as effect on apoptotic index at 20 uM after 72 hrs by DNA laddering assay; assay type: functional; procedure, shortened: as §5
HCT-116 [24] = test: Induction of apoptosis in human HCT116 cells assessed as appearance of hypodiploid nucleus at 5 to 20 uM after 48 hrs by flow cytometry; assay type: functional, cell-based; procedure, shortened: as §1
HCT-116 [25] = test: Inhibition of mitosis in human HCT116 cells assessed as appearance of normal bipolar spindle at 20 uM after 24 hrs by immunofluorescence assay; assay type: functional; set-up: scale not given: the % may be the effect or the level left; procedure, shortened: as §4
HCT-116 [26] = test: Induction of apoptosis in human HCT116 cells assessed as effect on apoptotic index at 20 uM after 72 hrs by DNA laddering assay; assay type: functional; procedure, shortened: as §5
HCT-116 [27] = test: Inhibition of mitosis in human HCT116 cells assessed as appearance of tripolar and multipolar spindle at 10 uM after 24 hrs by immunofluorescence assay; assay type: functional; set-up: scale not given: the % may be the effect or the level left; procedure, shortened: as §4
HCT-116 [28] = test: Inhibition of mitosis in human HCT116 cells assessed as appearance of monopolar spindle at 20 uM after 24 hrs by immunofluorescence assay; assay type: functional; set-up: scale not given: the % may be the effect or the level left; procedure, shortened: as §4
HCT-116 [29] = test: Induction of apoptosis in human HCT116 cells assessed as appearance of tetraploid nucleus at 5 to 20 uM after 48 hrs by flow cytometry; assay type: functional, cell-based; procedure, shortened: as §1
HCT-116 [30] = test: Inhibition of mitosis in human HCT116 cells assessed as appearance of bipolar spindle with large mass of lagging chromosomes at spindle poles at 5 uM after 24 hrs by immunofluorescence assay; assay type: functional; set-up: scale not given: the % may be the effect or the level left; procedure, shortened: as §4
HCT-116 [31] = test: Induction of apoptosis in human HCT116 cells assessed as appearance of hypodiploid nucleus at 20 uM after 72 hrs by TUNEL assay; assay type: functional, cell-based; procedure, shortened: as §5
AGS [32] = test: Cell cycle arrest in human AGS cells assessed as accumulation at G2/M phase at 20 uM after 24 hrs by propidium iodide staining-based flow cytometry; assay type: functional; procedure, shortened: as §1

Structure (SMILES): O=c1c(-c2ccc(O)cc2)coc2cc(OCCO)cc(O)c12
IC50 (HCT-116 [1]): 25 µM

Structure (SMILES): CC(=O)O[C@@H]1C=C[C@H](OCCCCCOc2cc(O)c3c(=O)c(-c4ccc(O)cc4)coc3c2)O[C@H]1C
Activity (HCT-116 [2]): Dose-dependent effect
Activity (HCT-116 [3]): 3.5
IC50 (HCT-116 [1]): 8.08 µM

solubility [4]: Insoluble
Structure (SMILES): CC(=O)OC[C@H]1O[C@@H](O[C@H]2C=C[C@@H](OCCOc3cc(O)c4c(=O)c(-c5ccc(O)cc5)coc4c3)O[C@@H]2COC(C)=O)[C@H](OC(C)=O)[C@@H](OC(C)=O)[C@H]1OC(C)=O
IC50 (HCT-116 [1]): > 20 µM

Structure (SMILES): O=c1c(-c2ccc(O)cc2)coc2cc(OCCCO)cc(O)c12
IC50 (HCT-116 [1]): 23.9 µM

Structure (SMILES): O=c1c(-c2ccc(O)cc2)coc2cc(O)cc(O)c12 [GENISTEIN]
IC50 (T98G): 89.4 µM
IC50 (MCF7): 62.7 µM
IC50 (DU-145 [5]): 47.3 µM
IC50 (HT-29): 52.8 µM
IC50 (PC-3): 65.2 µM
IC50 (Caco-2): > 100 µM
Activity (HCT-116 [3]): 1.8
IC50 (LoVo): 15.9 µM
IC50 (HCT-116 [1]): 34.9 µM
IC50 (AGS [6]): 41.7 µM
IC50 (SK-BR-3): 96.7 µM
IC50 (A549 [7]): 43.1 µM
IC50 (LNCaP): 30.7 µM

inhibition [9]: Dose-dependent effect
Structure (SMILES): CC(=O)O[C@@H]1C=C[C@H](OCCCOc2cc(O)c3c(=O)c(-c4ccc(O)cc4)coc3c2)O[C@H]1C
Activity (HCT-116 [8]): 1%
Activity (HCT-116 [10]): 40%
IC50 (T98G): 16.7 µM
IC50 (HCT-116 [11]): 6.21 µM
Activity (HCT-116 [12]): 44%
IC50 (MCF7): 8.88 µM
IC50 (DU-145 [5]): 14.5 µM
IC50 (HT-29): 36.1 µM
Activity (HCT-116 [13]): 42%
Activity (HCT-116 [14]): 31%
Activity (HCT-116 [15]): 12%
Activity (HCT-116 [16]): 85%
Activity (HCT-116 [2]): Dose-dependent effect
IC50 (PC-3): 10.7 µM
IC50 (Caco-2): 23.3 µM
Activity (HCT-116 [3]): 13.2
Activity (HCT-116 [17]): 3%
Activity (HCT-116 [18]): 0%
IC50 (LoVo): 9.85 µM
Activity (HCT-116 [19]): 38%
Activity (A549 [20]): 31.6%
Activity (DU-145 [21]): 46.1%
IC50 (HCT-116 [22]): 4.76 µM
Activity (HCT-116 [23]): 15%
Activity (HCT-116 [24]): Active
Activity (HCT-116 [25]): 16%
IC50 (HCT-116 [1]): 4.76 µM
IC50 (AGS [6]): 3.05 µM
IC50 (SK-BR-3): 28 µM
Activity (HCT-116 [26]): 12%
Activity (HCT-116 [27]): 15%
Activity (HCT-116 [28]): 2%
Activity (HCT-116 [29]): Active
Activity (HCT-116 [30]): 14%
Activity (HCT-116 [31]): Active
IC50 (A549 [7]): 14.7 µM
Activity (AGS [32]): 39.7%
IC50 (LNCaP): 18 µM
